Reference: ChEMBL document CHEMBL3046693, “Discovery and characterization of sulfoxaflor, a novel insecticide targeting sap-feeding pests” (J Agric Food Chem, 2011)
Values after ≈ are worked out from the molar mass of the structure shown. Active and inactive are the calls of the source. No cut-off for these calls is given here.

Key:
Aphis gossypii = assay: Insecticidal activity against Aphis gossypii (cotton aphid) DAS lab strain by leaf disk bioassay; assay type: functional; details: foliar
Myzus persicae [1] = assay: Insecticidal activity against drug resistant Myzus persicae R-4013A (green peach aphid) by leaf disk bioassay; assay type: functional; details: foliar
Myzus persicae [2] = assay: Insecticidal activity against Myzus persicae S-USIL (green peach aphid) by leaf disk bioassay; assay type: functional; details: foliar
Myzus persicae [3] = assay: Insecticidal activity against Myzus persicae (green peach aphid) DAS lab strain by leaf disk bioassay; assay type: functional; details: foliar
Bemisia tabaci [4] = assay: Insecticidal activity against Bemisia tabaci DAS (sweet potato whitefly) lab strain by leaf disk bioassay; assay type: functional; details: foliar
Bemisia tabaci [5] = assay: Resistance index, ratio of LC50 for rothamsted-resistant Bemisia tabaci Q-biotype R-CHLORAKA (sweet potato whitefly) to LC50 for Bemisia tabaci SUD-S; assay type: functional
Myzus persicae [6] = assay: Resistance index, ratio of LC50 for drug resistant Myzus persicae R-4013A (green peach aphid) to LC50 for Myzus persicae S-USIL; assay type: functional
Bemisia tabaci [7] = assay: Insecticidal activity against rothamsted-resistant Bemisia tabaci Q-biotype R-CHLORAKA (sweet potato whitefly) by leaf disk bioassay; assay type: functional; details: foliar
Bemisia tabaci [8] = assay: Insecticidal activity against Bemisia tabaci SUD-S (sweet potato whitefly) by leaf disk bioassay; assay type: functional; details: foliar
CYP6G1 [9] = assay: Drug metabolism in Drosophila melanogaster D.mel-2 cells over-expressing in CYP6G1 assessed as drug recovery measured 24 hr post dose by HPLC method; assay type: ADME; details: D.mel-2 cells over-expressing CYP6G1, read-out: Drug recovery
[10] = (§1) Drug metabolism in Drosophila melanogaster D.mel-2 cells deficient in CYP6G1 assessed as drug recovery measured 24 hr post dose by HPLC method; assay type: ADME; details: 24 h
Bemisia tabaci [11] = assay: Insecticidal activity against Bemisia tabaci S-4971BT1 (sweet potato whitefly) by leaf disk bioassay; assay type: functional; details: S-4971BT1, foliar
Bemisia tabaci [12] = assay: Insecticidal activity against rothamsted-resistant Bemisia tabaci Q-biotype R-4971BT9 (sweet potato whitefly) by leaf disk bioassay; assay type: functional; details: Q-biotype R-4971BT9, foliar
Bemisia tabaci [13] = assay: Insecticidal activity against rothamsted-resistant Bemisia tabaci R-4991BT1 (sweet potato whitefly) by leaf disk bioassay; assay type: functional; details: R-4991BT1, foliar
Bemisia tabaci [14] = assay: Insecticidal activity against DAS-susceptible Bemisia tabaci S-4971BT1 (sweet potato whitefly) by leaf disk bioassay; assay type: functional; details: S-4971BT1, foliar
Bemisia tabaci [15] = assay: Insecticidal activity against DAS insecticide-resistant Bemisia tabaci B-biotype R-PBI (sweet potato whitefly) by leaf disk bioassay; assay type: functional; details: foliar
Bemisia tabaci [16] = assay: Insecticidal activity against drug sensitive Bemisia tabaci DAS (sweet potato whitefly) lab strain by leaf disk bioassay; assay type: functional; details: foliar
Drosophila melanogaster = assay: Activation of Drosophila melanogaster nicotinic acetylcholine receptor alpha2 expressed in Xenopus laevis co-expressing chicken nicotinic acetylcholine receptor beta2 subunit by electrophysiology method
Outline: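 Drosophila α2 cRNA co-injected with chicken β2 and C. elegans ric-3 chaperone into defolliculated X. laevis oocytes (≤50 nL at 1 ng/nL). Oocytes held singly in ND-96 (pH 7.6) at 18 °C and recorded 1-4 days after injection on an automated oocyte recording system.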

Myzus persicae [17] = assay: Insecticidal activity against Myzus persicae (green peach aphid) infested UV irradiated leaves of pepper plant exposed to compound at 124 ppm assessed as insect control efficacy post 7 days UV exposure relative to untreated control; assay type: functional
Outline: (§2)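 Aphid control on treated UV-exposed pepper leaves scored 3 days after infestation; four replicates per treatment and time point.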

Myzus persicae [18] = assay: Insecticidal activity against Myzus persicae (green peach aphid) infested UV irradiated leaves of pepper plant exposed to compound at 124 ppm assessed as insect control efficacy post 3 days UV exposure relative to untreated control; assay type: functional; outline: as §2
Myzus persicae [19] = assay: Insecticidal activity against Myzus persicae (green peach aphid) infested UV irradiated leaves of pepper plant exposed to compound at 124 ppm assessed as insect control efficacy post 0 day UV exposure relative to untreated control; assay type: functional; outline: as §2
Bemisia tabaci [20] = assay: Resistance index, ratio of LC50 for rothamsted-resistant Bemisia tabaci Q-biotype R-4971BT9 (sweet potato whitefly) to LC50 for Bemisia tabaci S-4971BT1; assay type: functional
Bemisia tabaci [21] = assay: Resistance index, ratio of LC50 for drug resistant rothamsted-resistant Bemisia tabaci R-4991BT1 (sweet potato whitefly) to LC50 for DAS-susceptible Bemisia tabaci S-4971BT1; assay type: functional
Bemisia tabaci [22] = assay: Resistance index, ratio of LC50 for DAS insecticide-resistant Bemisia tabaci B-biotype R-PB (sweet potato whitefly) to LC50 for drug sensitive Bemisia tabaci DAS lab strain; assay type: functional
CYP6G1 [23] = assay: as §1; assay type: ADME; details: D.mel-2 cells deficient in CYP6G1, read-out: Drug recovery
[24] = Stability assessed as half life for photolysis in UV chamber at 1000 ppm by HPLC method; assay type: physicochemical
Myzus persicae [25] = assay: Displacement of [3H]imidacloprid from nicotinic acetylcholine receptor in Myzus persicae (green peach aphid) homogenates by scintillation counting
Outline: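 Frozen (-80 °C) aphids homogenized at 4 °C in sucrose/Tris/EDTA/PMSF buffer (pH 7.2), filtered, spun 3500 rpm 15 min then 17500 rpm 20 min (4 °C). Pellet resuspended in 120 mM NaCl, 50 mM Tris (pH 7.4). ~2 nM [3H]IMI, 70 μg protein/well and competitor for 60 min at ~22 °C. Protein-started, filtration-stopped, scintillation-counted; total and filter binding measured.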

Question: For `CC(c1ccc(Cl)nc1)S(C)(=O)=NC#N` (configuration not stated), which LC50 (Aphis gossypii) is on record?
Answer: The LC50 was 3 µg/mL (≈ 12.3 µM).

Question: What about the LC50 (Myzus persicae [1]) of the same molecule?
Answer: The LC50 was 12.5 µg/mL (≈ 51.3 µM).

Question: And the LC50 (Myzus persicae [2])?
Answer: Its LC50 is 62.3 µg/mL (≈ 256 µM).

Question: And the LC50 (Myzus persicae [3])?
Answer: The LC50 was 0.374 µg/mL (≈ 1.53 µM).

Question: And the LC50 (Bemisia tabaci [4])?
Answer: Its LC50 is 0.29 µg/mL (≈ 1.19 µM).

Question: And the RatioLC50 (Bemisia tabaci [5])?
Answer: Its RatioLC50 is 2.9.

Question: What about the RatioLC50 (Myzus persicae [6]) of the same molecule?
Answer: Its RatioLC50 is 0.2.

Question: And the LC50 (Bemisia tabaci [7])?
Answer: Its LC50 is 13.2 µg/mL (≈ 54.2 µM).

Question: What about the LC50 (Bemisia tabaci [8]) of the same molecule?
Answer: The LC50 was 4.48 µg/mL (≈ 18.4 µM).

Question: Which remaining at 24 h (CYP6G1 [9]) does the source give for `C/C(=N\C#N)N(C)Cc1ccc(Cl)nc1` [ACETAMIPRID] here?
Answer: Its remaining at 24 h is 0%.

Question: What about the Drug recovery [10] of the same molecule?
Answer: Its Drug recovery is 122.7%.

Question: Which results are given for `O=[N+]([O-])/N=C1\NCCN1Cc1ccc(Cl)nc1` [IMIDACLOPRID]?
Answer: LC50 (Aphis gossypii): 7.8 µg/mL (≈ 30.5 µM); LC50 (Myzus persicae [1]): 15.3 µg/mL (≈ 59.8 µM); LC50 (Myzus persicae [2]): 0.896 µg/mL (≈ 3.5 µM); LC50 (Myzus persicae [3]): 0.09 µg/mL (≈ 0.352 µM); LC50 (Bemisia tabaci [11]): 4.4 µg/mL (≈ 17.2 µM); LC50 (Bemisia tabaci [12]): 4500 µg/mL (≈ 17600 µM); LC50 (Bemisia tabaci [13]): > 1000 µg/mL; LC50 (Bemisia tabaci [14]): 4.4 µg/mL (≈ 17.2 µM); LC50 (Bemisia tabaci [15]): 174 µg/mL (≈ 681 µM); LC50 (Bemisia tabaci [16]): 0.2 µg/mL (≈ 0.782 µM); LC50 (Bemisia tabaci [4]): 0.37 µg/mL (≈ 1.45 µM); Activity (Drosophila melanogaster): Active; Efficacy (Myzus persicae [17]): 21%; Efficacy (Myzus persicae [18]): 42%; Efficacy (Myzus persicae [19]): 100%; RatioLC50 (Bemisia tabaci [5]): >833; RatioLC50 (Bemisia tabaci [20]): 1022; RatioLC50 (Bemisia tabaci [21]): >230; RatioLC50 (Bemisia tabaci [22]): 870; RatioLC50 (Myzus persicae [6]): 17.1; LC50 (Bemisia tabaci [7]): > 1000 µg/mL; LC50 (Bemisia tabaci [8]): 1.23 µg/mL (≈ 4.81 µM)

Question: Which remaining at 24 h (CYP6G1 [9]) does the source give for `O=[N+]([O-])NC1=NCCN1Cc1ccc(Cl)nc1` [IMIDACLOPRID] here?
Answer: The remaining at 24 h was 4.5%.

Question: And the remaining at 24 h (CYP6G1 [23])?
Answer: Its remaining at 24 h is 115%.

Question: And the half-life at 1000 ppm [24]?
Answer: The half-life at 1000 ppm was 7 h.

Question: Which LC50 (Aphis gossypii) does the source give for `CC(c1ccc(C(F)(F)F)nc1)S(C)(=O)=NC#N` (configuration not stated) [SULFOXAFLOR] here?
Answer: Its LC50 is 0.2 µg/mL (≈ 0.721 µM).

Question: What about the LC50 (Myzus persicae [1]) of the same molecule?
Answer: Its LC50 is 1.52 µg/mL (≈ 5.48 µM).

Question: What about the LC50 (Myzus persicae [2]) of the same molecule?
Answer: Its LC50 is 4.13 µg/mL (≈ 14.9 µM).

Question: And the LC50 (Myzus persicae [3])?
Answer: The LC50 was 0.074 µg/mL (≈ 0.267 µM).

Question: What about the LC50 (Bemisia tabaci [11]) of the same molecule?
Answer: Its LC50 is 18 µg/mL (≈ 64.9 µM).

Question: And the LC50 (Bemisia tabaci [12])?
Answer: Its LC50 is 39 µg/mL (≈ 141 µM).

Question: What about the LC50 (Bemisia tabaci [13]) of the same molecule?
Answer: The LC50 was 28 µg/mL (≈ 101 µM).

Question: And the LC50 (Bemisia tabaci [14])?
Answer: The LC50 was 18 µg/mL (≈ 64.9 µM).

Question: What about the LC50 (Bemisia tabaci [15]) of the same molecule?
Answer: The LC50 was 6.4 µg/mL (≈ 23.1 µM).

Question: What about the LC50 (Bemisia tabaci [16]) of the same molecule?
Answer: Its LC50 is 2.8 µg/mL (≈ 10.1 µM).

Question: What about the LC50 (Bemisia tabaci [4]) of the same molecule?
Answer: Its LC50 is 0.85 µg/mL (≈ 3.07 µM).

Question: What about the Activity (Myzus persicae [25]) of the same molecule?
Answer: The Activity was “Active”.

Question: And the Activity (Drosophila melanogaster)?
Answer: The Activity was “Active”.

Question: And the remaining at 24 h (CYP6G1 [9])?
Answer: The remaining at 24 h was 108%.

Question: What about the remaining at 24 h (CYP6G1 [23]) of the same molecule?
Answer: The remaining at 24 h was 105%.

Question: What about the Efficacy (Myzus persicae [17]) of the same molecule?
Answer: The Efficacy was 90%.

Question: What about the Efficacy (Myzus persicae [18]) of the same molecule?
Answer: Its Efficacy is 100%.

Question: And the Efficacy (Myzus persicae [19])?
Answer: Its Efficacy is 100%.

Question: And the half-life at 1000 ppm [24]?
Answer: The half-life at 1000 ppm was 88 h.

Question: What about the RatioLC50 (Bemisia tabaci [5]) of the same molecule?
Answer: Its RatioLC50 is 2.8.

Question: And the RatioLC50 (Bemisia tabaci [20])?
Answer: Its RatioLC50 is 2.2.

Question: And the RatioLC50 (Bemisia tabaci [21])?
Answer: Its RatioLC50 is 1.6.

Question: And the RatioLC50 (Bemisia tabaci [22])?
Answer: The RatioLC50 was 2.3.

Question: What about the RatioLC50 (Myzus persicae [6]) of the same molecule?
Answer: Its RatioLC50 is 0.37.

Question: What about the LC50 (Bemisia tabaci [7]) of the same molecule?
Answer: Its LC50 is 5 µg/mL (≈ 18 µM).

Question: And the LC50 (Bemisia tabaci [8])?
Answer: The LC50 was 1.8 µg/mL (≈ 6.49 µM).
